Assays:
[1] = Inhibition of calpain in rat hippocampal slices assessed as reduction in NMDA-induced intracellular spectrin cleavage; type: cell-based
Summary of the method: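 Rat hippocampal slice cultures were challenged with NMDA. The read-out was prevention of intracellular spectrin cleavage, and IC50 values were derived.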

[2] = molecular target: T1, Calpain-1 catalytic subunit (Homo sapiens, UniProt P07384); experiment: Inhibition of human erythrocyte calpain 1 using Suc-Leu-Tyr-AMC as substrate by fluorescence assay
T1 sequence (P07384 whole entry): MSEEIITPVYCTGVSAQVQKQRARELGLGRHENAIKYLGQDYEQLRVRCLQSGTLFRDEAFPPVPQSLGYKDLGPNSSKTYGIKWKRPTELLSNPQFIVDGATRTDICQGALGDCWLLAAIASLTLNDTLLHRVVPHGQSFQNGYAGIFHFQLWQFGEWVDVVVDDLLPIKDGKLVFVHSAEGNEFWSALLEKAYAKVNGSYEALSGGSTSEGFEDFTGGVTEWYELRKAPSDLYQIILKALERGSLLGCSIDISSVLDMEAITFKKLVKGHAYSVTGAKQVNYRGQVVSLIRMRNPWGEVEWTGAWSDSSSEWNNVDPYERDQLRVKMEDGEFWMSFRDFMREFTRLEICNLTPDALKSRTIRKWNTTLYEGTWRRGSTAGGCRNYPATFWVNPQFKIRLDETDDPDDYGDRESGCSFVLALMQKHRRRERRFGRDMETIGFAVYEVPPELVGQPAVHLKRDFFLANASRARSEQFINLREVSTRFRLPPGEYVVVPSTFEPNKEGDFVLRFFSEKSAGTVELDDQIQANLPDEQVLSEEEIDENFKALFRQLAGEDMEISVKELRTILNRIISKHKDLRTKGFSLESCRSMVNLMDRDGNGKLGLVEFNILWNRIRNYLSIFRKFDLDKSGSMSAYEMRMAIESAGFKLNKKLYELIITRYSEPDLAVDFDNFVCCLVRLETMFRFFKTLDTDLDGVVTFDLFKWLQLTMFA

[3] = Clearance in rat hepatocytes; type: ADME, cell-based, Hepatocyte
[4] = Clearance in human hepatocytes; type: ADME, cell-based, Hepatocyte
[5] = Intrinsic clearance in cynomolgus monkey liver cytosol at 0.5 uM measured after 15 mins in presence of NADPH by spectrometric method; type: ADME, subcellular, Macaca fascicularis; details: read-out: CLH
Summary of the method: (§1)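 Test compound incubated with monkey or human liver cytosol and percent parent lost over time followed. Intrinsic clearance calculated from this depletion, in µL/min/mg; ranges adjusted to hepatic plasma flow of the species.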

[6] = Intrinsic clearance in human liver cytosol at 0.5 uM measured after 15 mins in presence of NADPH by spectrometric method; type: ADME, subcellular; details: read-out: CLH; summary of the method: as §1

Structure (SMILES)	Ki [2] [nM]	other results
O=C(NC1CC1)C(=O)C(Cc1ccccc1)NC(=O)c1cccnc1-n1ccc(-c2ccccc2)n1 (stereo not given)	205	IC50 [1]: 750 nM
CC(C)NC(=O)C(=O)C(Cc1ccccc1)NC(=O)c1cccnc1-n1ccc(-c2ccccc2)n1 (stereo not given)	2600	–
CCONC(=O)C(=O)C(Cc1ccccc1)NC(=O)c1cccnc1-n1ccc(-c2ccccc2)n1 (stereo not given)	110	CLH [3]: 32 µL/min/mg; CLH [4]: 10 µL/min/mg; microsomal CLint at […], 0.5 µM [5]: < 1 µL/min/mg; microsomal CLint at […], 0.5 µM [6]: < 1 µL/min/mg
O=C(NCC1CC1)C(=O)C(Cc1ccccc1)NC(=O)c1cccnc1-n1ccc(-c2ccccc2)n1 (stereo not given)	550	–
CC1(NC(=O)C(=O)C(Cc2ccccc2)NC(=O)c2cccnc2-n2ccc(-c3ccccc3)n2)CC1 (stereo not given)	> 5000	–
CN(C)CCONC(=O)C(=O)C(Cc1ccccc1)NC(=O)c1cccnc1-n1ccc(-c2ccccc2)n1 (stereo not given)	1060	–
N#CCNC(=O)C(=O)C(Cc1ccccc1)NC(=O)c1cccnc1-n1ccc(-c2ccccc2)n1 (stereo not given)	950	–
CC(C)ONC(=O)C(=O)C(Cc1ccccc1)NC(=O)c1cccnc1-n1ccc(-c2ccccc2)n1 (stereo not given)	220	–
O=C(NCCc1ccccc1)C(=O)C(Cc1ccccc1)NC(=O)c1cccnc1-n1ccc(-c2ccccc2)n1 (stereo not given)	330	–
O=C(NOC1CCC1)C(=O)C(Cc1ccccc1)NC(=O)c1cccnc1-n1ccc(-c2ccccc2)n1 (stereo not given)	150	–
O=C(NC1CCC1)C(=O)C(Cc1ccccc1)NC(=O)c1cccnc1-n1ccc(-c2ccccc2)n1 (stereo not given)	490	–
CCNC(=O)C(=O)C(Cc1ccccc1)NC(=O)c1cccnc1-n1ccc(-c2ccccc2)n1 (stereo not given)	690	–
O=C(NOCC1CC1)C(=O)C(Cc1ccccc1)NC(=O)c1cccnc1-n1ccc(-c2ccccc2)n1 (stereo not given)	90	–
CONC(=O)C(=O)C(Cc1ccccc1)NC(=O)c1cccnc1-n1ccc(-c2ccccc2)n1 (stereo not given)	120	IC50 [1]: 2150 nM
CCCNC(=O)C(=O)C(Cc1ccccc1)NC(=O)c1cccnc1-n1ccc(-c2ccccc2)n1 (stereo not given)	480	–
O=C(NOCCN1CCOCC1)C(=O)C(Cc1ccccc1)NC(=O)c1cccnc1-n1ccc(-c2ccccc2)n1 (stereo not given)	265	–
CCCONC(=O)C(=O)C(Cc1ccccc1)NC(=O)c1cccnc1-n1ccc(-c2ccccc2)n1 (stereo not given)	75	–
O=C(NC1CCCC1)C(=O)C(Cc1ccccc1)NC(=O)c1cccnc1-n1ccc(-c2ccccc2)n1 (stereo not given)	1350	–
O=C(NCc1ccccc1)C(=O)C(Cc1ccccc1)NC(=O)c1cccnc1-n1ccc(-c2ccccc2)n1 (stereo not given)	110	–
C=CCNC(=O)C(=O)C(Cc1ccccc1)NC(=O)c1cccnc1-n1ccc(-c2ccccc2)n1 (stereo not given)	470	–
O=C(NOC1CCCC1)C(=O)C(Cc1ccccc1)NC(=O)c1cccnc1-n1ccc(-c2ccccc2)n1 (stereo not given)	120	–
CNC(=O)C(=O)C(Cc1ccccc1)NC(=O)c1cccnc1-n1ccc(-c2ccccc2)n1 (stereo not given)	380	–
C=CCONC(=O)C(=O)C(Cc1ccccc1)NC(=O)c1cccnc1-n1ccc(-c2ccccc2)n1 (stereo not given)	185	–
O=C(NCc1nc2ccccc2o1)C(=O)C(Cc1ccccc1)NC(=O)c1cccnc1-n1ccc(-c2ccccc2)n1 (stereo not given)	210	–
